Test results: ChEMBL document CHEMBL1158391, “Synthesis and antileishmanial activity of novel 2,4,6-trisubstituted pyrimidines and 1,3,5-triazines” (Eur J Med Chem, 2009)
Converted amounts (≈) assume the structure as drawn. The source made the active and inactive calls. The rule behind the calls is not given here.

Legend:
Leishmania donovani [1] = test: Antileishmanial activity against Leishmania donovani MHOM/IN/80/Dd8 promastigotes at 10 ug/ml after 72 hrs; format: functional
How it was run: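 Promastigotes were transfected with firefly luciferase and kept in medium 199 with 10% foetal calf serum, penicillin/streptomycin and G418. Late-log cells (5×10⁵/well) were exposed for 72 h to serial dilutions (1–10 range) in DMSO, with DMSO controls. Luminescence was read with Steady-Glo. % inhibition = (N − n)×100/N, using mean RLU of control (N) and treated (n) wells.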

[2] = Cytotoxicity against mouse J774A1 cells after 72 hrs by MTT assay; format: cell-based, J774.A1
How it was run: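 J774A.1 cells were kept in RPMI with 10% foetal calf serum and gentamycin. Cells (1×10⁴/well) were exposed to graded concentrations diluted from DMSO stocks for 72 h at 37 °C in humidified CO₂. MTT (5 mg/ml stock in PBS) was added for 2 h, and formazan was dissolved in DMSO and read at 544 nm. CC50 was the concentration giving 50% viability loss versus medium-only cells, estimated by template.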

Leishmania donovani [3] = test: Antileishmanial activity against Leishmania donovani MHOM/IN/80/Dd8 amastigotes infected in mouse J774A.1 cells after 72 hrs; format: functional, organism-based; settings: MHOM/IN/80/Dd8, J774.A1, 72 h
How it was run: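 J774A.1 macrophages (1.5×10⁴/well) were cultured in RPMI-1640 with 10% foetal calf serum at 37 °C in CO₂. After 24 h they were infected with stationary-phase luciferase-transfected promastigotes (2.25×10⁵/well), which transform into amastigotes. Test material (0.25–10 range) in complete medium was then applied for 72 h. Steady-Glo luminescence of treated wells was compared with untreated controls.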

[4] = (§1) Selectivity index, ratio of CC50 for mouse J774A1 cells to IC50 for Leishmania donovani MHOM/IN/80/Dd8 amastigotes; format: functional, J774.A1
How it was run: (§2)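 Ratio of J774A.1 CC50 (MTT, 72 h) to IC50 from the luciferase assay on intracellular amastigotes in J774A.1 macrophages (72 h exposure).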

Leishmania donovani [5] = test: Antileishmanial activity against Leishmania donovani MHOM/IN/80/Dd8 amastigotes infected in golden hamster at 50 mg/kg, ip administered 5 times per day for 5 days; format: functional
How it was run: (§3)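 Golden hamsters infected with L. donovani MHOM/IN/80/Dd8 were randomized into groups by parasite burden, 4–6 animals per sample. Intraperitoneal dosing began 2 days after biopsy. Post-treatment biopsy was taken on day 7 after the last dose, and amastigotes were counted by Giemsa staining. Percentage inhibition was calculated from actual and initial counts in treated animals and the fold increase in untreated controls.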

Leishmania donovani [6] = test: Antileishmanial activity against Leishmania donovani MHOM/IN/80/Dd8 amastigotes infected in golden hamster at 20 mg/kg, ip administered 5 times per day for 5 days; format: functional; settings: route intraperitoneal; how it was run: as §3
Leishmania donovani [7] = test: Antileishmanial activity against Leishmania donovani MHOM/IN/80/Dd8 promastigotes at 0.5 ug/ml after 72 hrs; format: functional
Leishmania donovani [8] = test: Antileishmanial activity against Leishmania donovani MHOM/IN/80/Dd8 amastigotes infected in golden hamster at 40 mg/kg, ip administered 5 times per day for 5 days; format: functional, organism-based; parameters: dose 40 mg/kg; how it was run: as §3
Leishmania donovani [9] = test: Antileishmanial activity against Leishmania donovani MHOM/IN/80/Dd8 promastigotes at […] after 72 hrs; format: functional, organism-based
J774.A1 = test: as §1; format: functional; how it was run: as §2

IC50 (Leishmania donovani [3]) [µg/mL]	Compound	Activity (Leishmania donovani [1])	CC50 at 72 h [2] [µg/mL]	Ratio CC50/IC50 [4]	further results
–	COc1cc(-c2cc(NCCN3CCOCC3)nc(N)n2)cc(OC)c1OC	68.5%	–	–	–
–	COc1ccc(-c2cc(SC)nc(Nc3nc(NCCCN4CCOCC4)nc(NCCCN4CCOCC4)n3)n2)cc1OC	35.2%	–	–	–
1.04 (≈ 2.08 µM)	COc1cc(-c2cc(SC)nc(Nc3nc(NC(C)C)nc(NC(C)C)n3)n2)cc(OC)c1OC	94.5%	1.9 (≈ 3.8 µM)	1.82	–
–	COc1cc(-c2cc(SC)nc(Nc3nc(NCCN4CCOCC4)nc(NCCN4CCOCC4)n3)n2)cc(OC)c1OC	42.5%	–	–	–
7.02 (≈ 12.6 µM)	COc1cc(-c2cc(SC)nc(Nc3nc(N4CCOCC4)nc(N4CCOCC4)n3)n2)cc(OC)c1OC	80.8%	10.8 (≈ 19.5 µM)	1.54	–
–	CCCCNc1nc(NCCCC)nc(Nc2nc(SC)cc(-c3ccc(OC)c(OC)c3)n2)n1	78.6%	–	–	–
–	CCCCNc1nc(NCCCC)nc(Nc2nc(SC)cc(-c3cc(OC)c(OC)c(OC)c3)n2)n1	75.5%	–	–	–
1.8 (≈ 3.26 µM)	COc1cc(-c2cc(SC)nc(Nc3nc(N4CCCCC4)nc(N4CCCCC4)n3)n2)cc(OC)c1OC	90.8%	51.7 (≈ 93.5 µM)	28.7	Activity (Leishmania donovani [5]; route intraperitoneal): 56.58%
7.09 (≈ 20.6 µM)	COc1cc(-c2cc(N3CCCCC3)nc(N)n2)cc(OC)c1OC	88%	10.4 (≈ 30.3 µM)	1.47	–
–	N=C(N)c1ccc(OCCCCCOc2ccc(C(=N)N)cc2)cc1 [PENTAMIDINE]	–	31.3 (≈ 92 µM)	–	Activity (Leishmania donovani [6]): 84.1%; Activity (Leishmania donovani [7]): 85%
–	COc1ccc(-c2cc(SC)nc(Nc3nc(NCCN4CCOCC4)nc(NCCN4CCOCC4)n3)n2)cc1OC	inactive	–	–	–
4.56 (≈ 7.47 µM)	CCN1CCN(c2nc(Nc3nc(SC)cc(-c4cc(OC)c(OC)c(OC)c4)n3)nc(N3CCN(CC)CC3)n2)CC1	100%	27.4 (≈ 44.8 µM)	6	–
2.97 (≈ 5.62 µM)	COc1cc(-c2cc(SC)nc(Nc3nc(NC(C)(C)C)nc(NC(C)(C)C)n3)n2)cc(OC)c1OC	95.8%	9.8 (≈ 18.5 µM)	3.29	–
–	COc1ccc(-c2cc(SC)nc(Nc3nc(NC(C)C)nc(NC(C)C)n3)n2)cc1OC	inactive	–	–	–
2.27 (≈ 4.82 µM)	CCCNc1nc(NCCC)nc(Nc2nc(SC)cc(-c3ccc(OC)c(OC)c3)n2)n1	85.6%	14.3 (≈ 30.5 µM)	6.31	–
–	COc1ccc(-c2cc(SC)nc(Nc3nc(NC(C)(C)C)nc(NC(C)(C)C)n3)n2)cc1OC	inactive	–	–	–

IC50 (Leishmania donovani [3]) [µg/mL]	Compound	Activity (Leishmania donovani [1])	CC50 at 72 h [2] [µg/mL]	Ratio CC50/IC50 [4]	further results
–	CCCNc1nc(NCCC)nc(Nc2nc(SC)cc(-c3cc(OC)c(OC)c(OC)c3)n2)n1	86.7%	1.46 (≈ 2.92 µM)	–	–
0.89 (≈ 1.61 µM)	COc1ccc(-c2cc(SC)nc(Nc3nc(N4CCN(C)CC4)nc(N4CCN(C)CC4)n3)n2)cc1OC	99.8%	36.2 (≈ 65.6 µM)	40.71	–
9.68 (≈ 18.4 µM)	COc1ccc(-c2cc(SC)nc(Nc3nc(N4CCOCC4)nc(N4CCOCC4)n3)n2)cc1OC	90.5%	23.9 (≈ 45.3 µM)	2.46	–
–	COc1cc(-c2cc(N3CCN(C)CC3)nc(N)n2)cc(OC)c1OC	63.88%	–	–	–
–	CCN(CC)CCNc1nc(NCCN(CC)CC)nc(Nc2nc(SC)cc(-c3cc(OC)c(OC)c(OC)c3)n2)n1	inactive	–	–	–
5.12 (≈ 13.6 µM)	CCN(CC)CCNc1cc(-c2cc(OC)c(OC)c(OC)c2)nc(N)n1	95.1%	81.5 (≈ 217 µM)	15.92	Activity (Leishmania donovani [5]; route intraperitoneal): 48.46%
–	sodium stibogluconate	–	–	–	Activity (Leishmania donovani [5]): 48.5%; Activity (Leishmania donovani [8]): 92%; Activity (Leishmania donovani [9]): 40%; Ratio CC50/IC50 (J774.A1): 5.53
–	COc1ccc(-c2cc(SC)nc(Nc3nc(N4CCCCC4)nc(N4CCCCC4)n3)n2)cc1OC	53.8%	–	–	–
–	COc1cc(-c2cc(N3CCOCC3)nc(N)n2)cc(OC)c1OC	43.9%	–	–	–
–	COc1cc(-c2cc(SC)nc(Nc3nc(NCCCN4CCOCC4)nc(NCCCN4CCOCC4)n3)n2)cc(OC)c1OC	75.2%	–	–	–
4.88 (≈ 8.34 µM)	CCN(CC)CCNc1nc(NCCN(CC)CC)nc(Nc2nc(SC)cc(-c3ccc(OC)c(OC)c3)n2)n1	94.7%	42 (≈ 71.8 µM)	8.6	–
–	COc1cc(-c2cc(NCCCN3CCOCC3)nc(N)n2)cc(OC)c1OC	46.9%	–	–	–
4.99 (≈ 15 µM)	CCCCNc1cc(-c2cc(OC)c(OC)c(OC)c2)nc(N)n1	84.4%	49.9 (≈ 150 µM)	10	Activity (Leishmania donovani [5]; route intraperitoneal): 54.1%
–	CCN1CCN(c2nc(Nc3nc(SC)cc(-c4ccc(OC)c(OC)c4)n3)nc(N3CCN(CC)CC3)n2)CC1	inactive	–	–	–
1.34 (≈ 2.3 µM)	COc1cc(-c2cc(SC)nc(Nc3nc(N4CCN(C)CC4)nc(N4CCN(C)CC4)n3)n2)cc(OC)c1OC	99.5%	16.5 (≈ 28.4 µM)	12.34	–
